Measurements published in ChEMBL document CHEMBL1124104, “(Acyloxy)benzophenones and (acyloxy)-4-pyrones. A new class of inhibitors of human neutrophil elastase” (J Med Chem, 1988).

Tests used:
[1] = biological target: T1, Neutrophil elastase (Homo sapiens, UniProt P08246); test: Inhibitory activity against human leukocyte elastase at 10e-6 M
T1 sequence (P08246 whole entry): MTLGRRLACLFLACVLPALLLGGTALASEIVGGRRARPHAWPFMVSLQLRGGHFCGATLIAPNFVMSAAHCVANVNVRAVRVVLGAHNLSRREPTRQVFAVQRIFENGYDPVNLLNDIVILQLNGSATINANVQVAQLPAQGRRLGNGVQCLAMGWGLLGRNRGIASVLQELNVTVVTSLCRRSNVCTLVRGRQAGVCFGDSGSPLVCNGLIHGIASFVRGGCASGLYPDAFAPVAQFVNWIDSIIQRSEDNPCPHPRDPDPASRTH

[2] = biological target: T1, Neutrophil elastase; test: Inhibitory activity against human leukocyte elastase at 10e-7 M
[3] = Inhibitory activity against Hog pancreatic elastase; IA = Inactive at 10e-5 M; set-up: species or system Sus scrofa
[4] = Inhibitory activity against pancreatic elastase; IA = Inactive at 10e-5 M
[5] = biological target: T1, Neutrophil elastase; test: Inhibitory activity against human leukocyte elastase at 10e-9 M
Procedure, shortened: (§1)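 HLE activity followed as rise in absorbance at 410 nm from nitroanilide release; substrate (methoxysuccinyl)Ala-Ala-Pro-Val nitroanilide at 10⁻⁴ M. Run in 0.2 M Tris, pH 8.0, 30 °C. Inhibitors and substrate dissolved in DMSO, which made up 10% of the final medium. Enzyme titrated to give 0.12 OD unit/min per 10 mm path.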

[6] = biological target: T1, Neutrophil elastase; test: Inhibitory activity against human leukocyte elastase at 10e-5 M; procedure, shortened: as §1
[7] = Inhibitory activity against Hog pancreatic elastase;IA = Inactive at 10e-5 M; set-up: species or system Sus scrofa
[8] = biological target: T2, Neutrophil elastase (Homo sapiens) (UniProt P08246); test: Inhibitory activity against [14C]elastin hydrolysis at 3 uM concentration and 1h.
T2 sequence (whole entry): T1 sequence (P08246 whole entry)
Procedure, shortened: (§2)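 Elastase digestion of [¹⁴C]elastin, quantitated by radiolabel release (method of Bielefeld et al.). Substrate, inhibitor and elastase were all present for the whole run, and % inhibition was read at 1, 2 and 3 h.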

[9] = biological target: T2, Neutrophil elastase (Homo sapiens); test: Inhibitory activity against [14C]elastin hydrolysis at 3 uM concentration and 2 hr.; procedure, shortened: as §2
[10] = biological target: T2, Neutrophil elastase (Homo sapiens); test: Inhibitory activity against [14C]-Elastin hydrolysis at 3 uM concentration and 3h.; procedure, shortened: as §2
[11] = biological target: T2, Neutrophil elastase (Homo sapiens); test: Inhibitory activity against [14C]elastin hydrolysis at 4 uM concentration and 1h.; procedure, shortened: as §2
[12] = biological target: T2, Neutrophil elastase (Homo sapiens); test: Inhibitory activity against [14C]elastin hydrolysis at 4 uM concentration and 2 hr.; procedure, shortened: as §2
[13] = biological target: T2, Neutrophil elastase (Homo sapiens); test: Inhibitory activity against [14C]elastin hydrolysis at 4 uM concentration and 3h.; procedure, shortened: as §2
[14] = biological target: T2, Neutrophil elastase (Homo sapiens); test: Inhibitory activity against [14C]elastin hydrolysis at 2 uM concentration and 1h.; procedure, shortened: as §2
[15] = biological target: T2, Neutrophil elastase (Homo sapiens); test: Inhibitory activity against [14C]-Elastin hydrolysis at 2 uM concentration and 2 hr.; procedure, shortened: as §2
[16] = biological target: T2, Neutrophil elastase (Homo sapiens); test: Inhibitory activity against [14C]-Elastin hydrolysis at 2 uM concentration and 3h.; procedure, shortened: as §2
[17] = biological target: T1, Neutrophil elastase; test: Inhibitory activity against human leukocyte elastase; No inhibition at 1x10E-2 M; procedure, shortened: as §1
[18] = biological target: T2, Neutrophil elastase (Homo sapiens); test: Inhibitory activity against [14C]elastin hydrolysis at 1 uM concentration and 1h.; procedure, shortened: as §2
[19] = biological target: T2, Neutrophil elastase (Homo sapiens); test: Inhibitory activity against [14C]elastin hydrolysis at 1 uM concentration and 2 hr.; procedure, shortened: as §2
[20] = biological target: T2, Neutrophil elastase (Homo sapiens); test: Inhibitory activity against [14C]elastin hydrolysis at 1 uM concentration and 3h.; procedure, shortened: as §2
[21] = biological target: T2, Neutrophil elastase (Homo sapiens); test: (§3) Inhibitory activity against human leukocyte elastase at 10e-4 M; procedure, shortened: as §1
[22] = biological target: T1, Neutrophil elastase; test: Inhibitory activity against human leukocyte elastase at 10e-8 M
[23] = biological target: T1, Neutrophil elastase; test: as §3; procedure, shortened: as §1
[24] = Inhibitory activity against Hog pancreatic elastase; A = Inactive at 10e-5 M; set-up: species or system Sus scrofa
[25] = biological target: T1, Neutrophil elastase; test: Binding affinity towards human leukocyte elastase at 10e-7 M
[26] = Inhibitory activity against pancreatic elastase; A = Inactive at 10e-5 M
[27] = biological target: T2, Neutrophil elastase (Homo sapiens); test: Inhibitory activity against [14C]-Elastin hydrolysis at 0.5 uM concentration and 2 hr.; procedure, shortened: as §2
[28] = biological target: T2, Neutrophil elastase (Homo sapiens); test: Inhibitory activity against [14C]elastin hydrolysis at 0.5 uM concentration and 3h.; procedure, shortened: as §2
[29] = biological target: T2, Neutrophil elastase (Homo sapiens); test: Inhibitory activity against [14C]elastin hydrolysis at 0.5 uM concentration and 1h.; procedure, shortened: as §2

CC(C)(C)C(=O)Oc1ccccc1C(=O)c1ccccc1OC(=O)C(C)(C)C
IC50 [1]: 8 µM

Cc1cc(C)c(C(=O)OCc2cc(=O)c(OC(=O)C(C)(C)C)co2)c(C)c1
IC50 [1]: 8.4 µM

CC(C)(C)C(=O)Oc1coc(COC(c2ccccc2)(c2ccccc2)c2ccccc2)cc1=O
IC50 [1]: 1 µM

CCCCCC/C=C/CCCCCCCC(=O)OCc1cc(=O)c(OC(=O)C(C)(C)C)co1
IC50 [2]: 0.13 µM
IC50 [3]: Not Active
IC50 [4]: Not Active

C=C(C)C(=O)Oc1ccc(C(=O)c2ccccc2)cc1
IC50 [5]: 1.9 µM

CC(C)(C)C(=O)Oc1ccc(Cc2ccc(OC(=O)C(C)(C)C)cc2)cc1
IC50 [2]: 0.46 µM

CC(C)(C)C(=O)Oc1ccc(Oc2ccc(OC(=O)C(C)(C)C)cc2)cc1
IC50 [2]: 0.45 µM

CC(C)(C)C(=O)Oc1ccccc1C(=O)c1ccccc1
IC50 [2]: 10 µM

CC(C(=O)O)c1cc(C(=O)c2ccccc2)ccc1OC(=O)C(C)(C)C (stereo not drawn)
IC50 [6]: 12 µM

CC(C)(C)C(=O)Oc1ccc(C(=O)c2ccc(Cl)cc2)cc1
IC50 [2]: 0.14 µM

CC(=O)Oc1ccc(C(=O)c2ccccc2)cc1
IC50 [6]: 16 µM

CC(=O)NC(C)(C)C(=O)Oc1ccc(C(=O)c2ccccc2)cc1
IC50 [6]: 19 µM

CCCCCCCC/C=C/CCCCCCCC(=O)OCc1cc(=O)c(OC(=O)[C@]23C[C@H]4C[C@H](C[C@H](C4)C2)C3)co1
IC50 [6]: 80 µM

CC(C)(C)C(=O)OCc1cc(=O)c(OC(=O)C(C)(C)C)co1
IC50 [6]: 36 µM

CCCCCCCCCCCCCCCCCC(=O)OCc1cc(=O)c(OC(=O)C(C)(C)C)co1
IC50 [7]: Not Active
inhibition [8]: 67%
inhibition [9]: 39%
inhibition [10]: 13%
inhibition [11]: 79%
inhibition [12]: 53%
inhibition [13]: 21%
IC50 [2]: 0.1 µM
inhibition [14]: 57%
inhibition [15]: 21%
inhibition [16]: 9%
IC50 [4]: Not Active

CCCCCCCCCCCCCCCCCCCC(=O)OCc1cc(=O)c(O)co1
IC50 [2]: 9 µM

O=C1CCc2cc(C(=O)c3ccccc3)ccc2O1
IC50 [17]: No inhibition

CC(C)(C)C(=O)Oc1coc(COC2CCOCC2)cc1=O
IC50 [6]: 43 µM

O=C(c1ccccc1)c1ccc(OC(=O)C2CC2)cc1
IC50 [1]: 1.4 µM

CCCCCCC/C=C/CCCCCCCCC(=O)Oc1coc(COC(=O)CCCCCCC/C=C/CCCCCCCC)cc1=O
IC50 [1]: 6.1 µM

CC(C)(C)C(=O)Oc1ccc(C(O)c2ccc(OC(=O)C(C)(C)C)cc2)cc1
IC50 [1]: 1.5 µM

CC(C)(C)C(=O)Oc1ccc(C(=O)c2ccccc2)c(OC(=O)C(C)(C)C)c1
inhibition [8]: 62%
inhibition [9]: 32%
inhibition [10]: 10%
inhibition [18]: 14%
inhibition [19]: 10%
inhibition [14]: 36%
inhibition [15]: 12%
inhibition [16]: 9%

CC(C)(C)C(=O)Oc1cc(C(=O)OCc2cc(=O)c(OC(=O)C(C)(C)C)co2)cc(OC(=O)C(C)(C)C)c1OC(=O)C(C)(C)C
inhibition [8]: 71%
inhibition [9]: 67%
inhibition [10]: 31%
inhibition [18]: 39%
inhibition [19]: 15%
inhibition [20]: 3%
IC50 [2]: 0.1 µM
inhibition [14]: 58%
inhibition [15]: 44%
inhibition [16]: 5%

CC(CO)Cc1cc(C(=O)c2ccccc2)ccc1OC(=O)C(C)(C)C (stereo not drawn)
IC50 [1]: 1.5 µM

CCCCCCCC/C=C/CCCCCCCCCCCC(=O)OCc1cc(=O)c(OC(=O)C(C)(C)C)co1
inhibition [8]: 74%
inhibition [9]: 46%
inhibition [10]: 32%
inhibition [11]: 77%
inhibition [12]: 50%
inhibition [13]: 22%
IC50 [2]: 0.16 µM
inhibition [14]: 61%
inhibition [15]: 33%
inhibition [16]: 13%

CCCCCCCCCCCCCCCC(=O)OCc1cc(=O)c(OC(=O)C(C)(C)C)co1
IC50 [2]: 0.11 µM

CC(C)(C)C(=O)Oc1ccc(C(=O)OCc2cc(=O)c(OC(=O)C(C)(C)C)co2)cc1
IC50 [2]: 0.2 µM
IC50 [3]: Not Active
IC50 [4]: Not Active

CC(C=O)Cc1cc(C(=O)c2ccccc2)ccc1OC(=O)C(C)(C)C (stereo not drawn)
IC50 [2]: 0.8 µM

CC(C)(C)C(=O)Oc1ccc(S(=O)(=O)c2ccc(O)cc2)cc1
IC50 [2]: 1.8 µM

O=c1cc(COC2CCOCC2)occ1OC(=O)[C@]12C[C@H]3C[C@H](C[C@H](C3)C1)C2
inhibition [21]: 33%

CC1(C)Cc2cc(C(=O)c3ccccc3)ccc2OC1=O
IC50 [17]: No inhibition

CCCCCCCCCCCCCCCCCC(=O)OCc1cc(=O)c(OC(=O)C(C)C)co1
IC50 [22]: 0.072 µM

CC1C(=O)Oc2ccc(C(=O)c3ccccc3)cc21 (stereo not drawn)
IC50 [17]: No inhibition

CC(C)(C)C(=O)Oc1ccc(C(=O)c2ccc(O)cc2)cc1
IC50 [1]: 2.7 µM

CC1Cc2cc(C(=O)c3ccccc3)ccc2OC1=O (stereo not drawn)
IC50 [17]: No inhibition

CCCCCCCC/C=C/CCCCCCCCCC(=O)OCc1cc(=O)c(OC(=O)C(C)(C)C)co1
IC50 [2]: 0.21 µM

CCCCCCCCCCCCCCCC(=O)OCc1cc(=O)c(O)co1
IC50 [23]: 100 µM

CC(C)(C)C(=O)Oc1ccc(C(=O)OCc2cc(=O)c(OC(=O)C(C)(C)C)co2)c(OC(=O)C(C)(C)C)c1
inhibition [11]: 93%
inhibition [12]: 80%
inhibition [13]: 54%
inhibition [18]: 25%
inhibition [19]: 5%
inhibition [20]: -1%
IC50 [22]: 0.027 µM
inhibition [14]: 36%
inhibition [15]: 16%
inhibition [16]: 1%
IC50 [24]: Not Active
Ki [25]: 0.07 µM
IC50 [26]: Not Active

CCCCCCCCCCCCC(C)(C)C(=O)OCc1cc(=O)c(OC(=O)C(C)(C)C)co1
IC50 [2]: 0.6 µM

CC(C)(C)C(=O)Oc1ccc(S(=O)(=O)c2ccc(OC(=O)C(C)(C)C)cc2)cc1
inhibition [8]: 56%
inhibition [9]: 40%
inhibition [10]: 29%
inhibition [18]: 29%
inhibition [19]: 14%
inhibition [14]: 39%
inhibition [15]: 29%
inhibition [16]: 8%

CCCCCCCCCCCCCCCCCCCC(=O)OCc1cc(=O)c(OC(=O)C(C)(C)C)co1
IC50 [2]: 0.13 µM

CC(C)(C)C(=O)Oc1coc(COC(=O)c2ccc(-c3ccccc3)cc2)cc1=O
IC50 [1]: 1.9 µM

CCC(=O)Oc1ccc(C(=O)c2ccccc2)cc1
IC50 [1]: 6.2 µM

CCC(C)CC(=O)Oc1ccc(C(=O)c2ccc(OC(=O)CC(C)CC)cc2OC(=O)CC(C)CC)c(OC(=O)CC(C)CC)c1 (stereo not drawn)
IC50 [1]: 1.5 µM

O=C(c1ccccc1)c1ccc(OC(=O)C2CCCCC2)cc1
IC50 [6]: 20 µM

CC(C)(C)C(=O)Oc1ccccc1C(=O)OCc1cc(=O)c(OC(=O)C(C)(C)C)co1
IC50 [1]: 5.4 µM

CCCCCCCC/C=C/CCCCCCCC(=O)OCc1cc(=O)c(OC(=O)C(C)(C)C)co1
IC50 [2]: 0.3 µM

CC(C)(C)C(=O)Oc1ccc(C(=O)c2ccc(OC(=O)C(C)(C)C)cc2OC(=O)C(C)(C)C)cc1
inhibition [27]: 19%
inhibition [28]: 6%
inhibition [18]: 45%
inhibition [19]: 63%
inhibition [20]: 47%
inhibition [14]: 81%
inhibition [15]: 81%
inhibition [16]: 76%
inhibition [29]: 20%

CC(C)(C)C(=O)Oc1ccc(C(OC(=O)CCC(=O)O)c2ccc(OC(=O)C(C)(C)C)cc2)cc1
IC50 [1]: 3 µM

CC1(C)C(=O)Oc2ccc(C(=O)c3ccccc3)cc21
IC50 [17]: No inhibition

C=C(C)Cc1cc(C(=O)c2ccccc2)ccc1OC(=O)C(C)(C)C
IC50 [2]: 0.85 µM
